Calls of active or inactive are those of the source. No cut-off for these calls is given here.

Experiment [1] has as its target Serine/threonine-protein kinase 32B (Homo sapiens) (UniProt Q9NY57). Put plainly: Inhibition of YANK2 assessed as residual activity at 10 uM relative to control.
Experiment [2] has as its target Serine/threonine-protein kinase TBK1 (Homo sapiens) (UniProt Q9UHD2). Put plainly: Inhibition of TBK1 assessed as residual activity at 10 uM relative to control.
The target of experiment [3] is T1, Mitogen-activated protein kinase kinase kinase 7 (Homo sapiens) (UniProt O43318).
T1 sequence (whole entry): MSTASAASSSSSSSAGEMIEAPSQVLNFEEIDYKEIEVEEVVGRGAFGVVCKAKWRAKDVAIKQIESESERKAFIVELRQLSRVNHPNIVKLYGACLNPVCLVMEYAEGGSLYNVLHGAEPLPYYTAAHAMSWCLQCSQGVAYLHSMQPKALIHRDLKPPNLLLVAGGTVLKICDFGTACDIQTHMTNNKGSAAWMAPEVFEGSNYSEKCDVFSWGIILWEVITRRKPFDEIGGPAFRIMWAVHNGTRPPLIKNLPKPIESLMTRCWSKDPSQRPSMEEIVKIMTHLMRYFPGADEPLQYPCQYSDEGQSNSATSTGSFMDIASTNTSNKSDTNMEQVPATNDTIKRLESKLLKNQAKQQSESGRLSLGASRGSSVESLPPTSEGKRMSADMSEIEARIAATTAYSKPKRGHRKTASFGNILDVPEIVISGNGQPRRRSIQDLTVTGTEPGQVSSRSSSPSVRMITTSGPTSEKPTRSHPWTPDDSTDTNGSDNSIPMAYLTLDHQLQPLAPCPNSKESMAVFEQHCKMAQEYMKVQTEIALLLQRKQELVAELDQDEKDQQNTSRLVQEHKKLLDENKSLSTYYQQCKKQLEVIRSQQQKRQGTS
Put plainly: Inhibition of TAK1 assessed as residual activity at 10 uM relative to control.

The target in experiment [4] is STE20/SPS1-related proline-alanine-rich protein kinase (Homo sapiens) (UniProt Q9UEW8). Put plainly: Inhibition of STK39 assessed as residual activity at 10 uM relative to control.
The target of experiment [5] is Serine/threonine-protein kinase 24 (Homo sapiens) (UniProt Q9Y6E0). Put plainly: Inhibition of MST3 assessed as residual activity at 1 uM.
Experiment [6] deals with Maternal embryonic leucine zipper kinase (Homo sapiens) (UniProt Q14680). The experiment can be described thus: Inhibition of MELK assessed as residual activity at 1 uM.
The target of experiment [7] is Rho-associated protein kinase 1 (Homo sapiens) (UniProt Q13464). Put plainly: Inhibition of ROCK1 assessed as residual activity at 10 uM relative to control.
The target in experiment [8] is T2, NUAK family SNF1-like kinase 1 (Homo sapiens) (UniProt O60285).
T2 sequence (whole entry): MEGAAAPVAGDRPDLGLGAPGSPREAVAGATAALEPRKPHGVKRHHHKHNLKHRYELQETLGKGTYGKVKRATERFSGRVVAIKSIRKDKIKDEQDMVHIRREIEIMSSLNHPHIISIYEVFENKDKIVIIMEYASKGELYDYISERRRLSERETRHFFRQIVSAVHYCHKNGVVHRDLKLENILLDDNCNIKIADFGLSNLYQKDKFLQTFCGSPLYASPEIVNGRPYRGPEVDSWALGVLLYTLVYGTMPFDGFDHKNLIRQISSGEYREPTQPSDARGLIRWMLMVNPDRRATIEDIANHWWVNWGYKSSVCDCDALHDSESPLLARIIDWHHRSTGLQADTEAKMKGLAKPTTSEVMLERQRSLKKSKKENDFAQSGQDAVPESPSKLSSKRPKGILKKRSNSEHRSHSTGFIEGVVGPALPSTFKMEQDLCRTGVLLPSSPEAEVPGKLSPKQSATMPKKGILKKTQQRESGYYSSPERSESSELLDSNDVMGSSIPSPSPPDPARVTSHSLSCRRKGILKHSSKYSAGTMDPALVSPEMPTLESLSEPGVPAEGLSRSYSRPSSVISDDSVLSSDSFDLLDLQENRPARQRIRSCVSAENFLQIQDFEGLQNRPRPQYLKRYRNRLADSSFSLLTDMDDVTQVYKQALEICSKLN
Put plainly: Inhibition of ARK5 assessed as residual activity at 10 uM relative to control.

The target in experiment [9] is Activin receptor type-1B (Homo sapiens) (UniProt P36896). Put plainly: Inhibition of ACVR1B assessed as residual activity at 10 uM relative to control.
The target of experiment [10] is Dual specificity tyrosine-phosphorylation-regulated kinase 3 (Homo sapiens) (UniProt O43781). The experiment can be described thus: Inhibition of DYRK3 assessed as residual activity at 1 uM. The gist of the method: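 Standard radioactivity-based enzymatic kinase assays on a 131-kinase panel run by the Dundee profiling service; residual kinase activity recorded.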

The target in experiment [11] is Cyclin-dependent kinase 2/cyclin A (Homo sapiens) (UniProt P24941+P20248+P78396). Put plainly: Inhibition of CDK2-Cyclin A assessed as residual activity at 1 uM. In kind it is protein-complex assay.
Experiment [12] addresses Serine/threonine-protein kinase WNK1 (Homo sapiens) (UniProt Q9H4A3). Put plainly: Inhibition of WNK1 assessed as residual activity at 10 uM.
Experiment [13] concerns the target Serine/threonine-protein kinase Nek6 (Homo sapiens) (UniProt Q9HC98). Put plainly: Inhibition of NEK6 assessed as residual activity at 10 uM.
Experiment [14] has as its target Receptor-type tyrosine-protein kinase FLT3 (Homo sapiens) (UniProt P36888). Put plainly: Inhibition of FLT3 assessed as residual activity at 10 uM relative to control.
The target of experiment [15] is Focal adhesion kinase 1 (Homo sapiens) (UniProt Q05397). The experiment can be described thus: Inhibition of FAK assessed as residual activity at 10 uM relative to control.
The target in experiment [16] is Receptor tyrosine-protein kinase erbB-2 (Homo sapiens) (UniProt P04626). The experiment can be described thus: Inhibition of ERBB2 assessed as residual activity at 10 uM relative to control. In a few lines:
(§1)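 Competition kinase-binding assay (KINOMEscan) across a non-redundant panel of 329 kinases beyond the radiometric panel; residual binding expressed relative to control.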

For experiment [17], the target named is Epidermal growth factor receptor (Homo sapiens) (UniProt P04626+P00533+Q15303+P21860). Put plainly: Inhibition of EGFR S752-I759del mutant assessed as residual activity at 10 uM relative to control. In kind it is protein assay. The gist of the method:
as §1

Experiment [18] addresses Tyrosine-protein kinase ZAP-70 (Homo sapiens) (UniProt P43403). Put plainly: Inhibition of ZAP70 assessed as residual activity at 1 uM.
The target in experiment [19] is Angiopoietin-1 receptor (Homo sapiens) (UniProt Q02763). Put plainly: Inhibition of TIE2 assessed as residual activity at 1 uM.
Experiment [20] concerns the target T1, Mitogen-activated protein kinase kinase kinase 7 (Homo sapiens). The experiment can be described thus: Inhibition of TAK1 assessed as residual activity at 1 uM.
The target in experiment [21] is Leucine-rich repeat serine/threonine-protein kinase 2 (Homo sapiens) (UniProt Q5S007). Conditions: 0.01 to 1 uM.
Experiment [22] shares this target. Particulars: HEK293, 0.3 to 1 uM.
Experiment [23] has as its target Ribosomal protein S6 kinase beta-1 (Homo sapiens) (UniProt P23443). The experiment can be described thus: Inhibition of S6K1 assessed as residual activity at 1 uM.

Chain of Leucine-rich repeat serine/threonine-protein kinase 2 (Homo sapiens) (Q5S007 whole entry): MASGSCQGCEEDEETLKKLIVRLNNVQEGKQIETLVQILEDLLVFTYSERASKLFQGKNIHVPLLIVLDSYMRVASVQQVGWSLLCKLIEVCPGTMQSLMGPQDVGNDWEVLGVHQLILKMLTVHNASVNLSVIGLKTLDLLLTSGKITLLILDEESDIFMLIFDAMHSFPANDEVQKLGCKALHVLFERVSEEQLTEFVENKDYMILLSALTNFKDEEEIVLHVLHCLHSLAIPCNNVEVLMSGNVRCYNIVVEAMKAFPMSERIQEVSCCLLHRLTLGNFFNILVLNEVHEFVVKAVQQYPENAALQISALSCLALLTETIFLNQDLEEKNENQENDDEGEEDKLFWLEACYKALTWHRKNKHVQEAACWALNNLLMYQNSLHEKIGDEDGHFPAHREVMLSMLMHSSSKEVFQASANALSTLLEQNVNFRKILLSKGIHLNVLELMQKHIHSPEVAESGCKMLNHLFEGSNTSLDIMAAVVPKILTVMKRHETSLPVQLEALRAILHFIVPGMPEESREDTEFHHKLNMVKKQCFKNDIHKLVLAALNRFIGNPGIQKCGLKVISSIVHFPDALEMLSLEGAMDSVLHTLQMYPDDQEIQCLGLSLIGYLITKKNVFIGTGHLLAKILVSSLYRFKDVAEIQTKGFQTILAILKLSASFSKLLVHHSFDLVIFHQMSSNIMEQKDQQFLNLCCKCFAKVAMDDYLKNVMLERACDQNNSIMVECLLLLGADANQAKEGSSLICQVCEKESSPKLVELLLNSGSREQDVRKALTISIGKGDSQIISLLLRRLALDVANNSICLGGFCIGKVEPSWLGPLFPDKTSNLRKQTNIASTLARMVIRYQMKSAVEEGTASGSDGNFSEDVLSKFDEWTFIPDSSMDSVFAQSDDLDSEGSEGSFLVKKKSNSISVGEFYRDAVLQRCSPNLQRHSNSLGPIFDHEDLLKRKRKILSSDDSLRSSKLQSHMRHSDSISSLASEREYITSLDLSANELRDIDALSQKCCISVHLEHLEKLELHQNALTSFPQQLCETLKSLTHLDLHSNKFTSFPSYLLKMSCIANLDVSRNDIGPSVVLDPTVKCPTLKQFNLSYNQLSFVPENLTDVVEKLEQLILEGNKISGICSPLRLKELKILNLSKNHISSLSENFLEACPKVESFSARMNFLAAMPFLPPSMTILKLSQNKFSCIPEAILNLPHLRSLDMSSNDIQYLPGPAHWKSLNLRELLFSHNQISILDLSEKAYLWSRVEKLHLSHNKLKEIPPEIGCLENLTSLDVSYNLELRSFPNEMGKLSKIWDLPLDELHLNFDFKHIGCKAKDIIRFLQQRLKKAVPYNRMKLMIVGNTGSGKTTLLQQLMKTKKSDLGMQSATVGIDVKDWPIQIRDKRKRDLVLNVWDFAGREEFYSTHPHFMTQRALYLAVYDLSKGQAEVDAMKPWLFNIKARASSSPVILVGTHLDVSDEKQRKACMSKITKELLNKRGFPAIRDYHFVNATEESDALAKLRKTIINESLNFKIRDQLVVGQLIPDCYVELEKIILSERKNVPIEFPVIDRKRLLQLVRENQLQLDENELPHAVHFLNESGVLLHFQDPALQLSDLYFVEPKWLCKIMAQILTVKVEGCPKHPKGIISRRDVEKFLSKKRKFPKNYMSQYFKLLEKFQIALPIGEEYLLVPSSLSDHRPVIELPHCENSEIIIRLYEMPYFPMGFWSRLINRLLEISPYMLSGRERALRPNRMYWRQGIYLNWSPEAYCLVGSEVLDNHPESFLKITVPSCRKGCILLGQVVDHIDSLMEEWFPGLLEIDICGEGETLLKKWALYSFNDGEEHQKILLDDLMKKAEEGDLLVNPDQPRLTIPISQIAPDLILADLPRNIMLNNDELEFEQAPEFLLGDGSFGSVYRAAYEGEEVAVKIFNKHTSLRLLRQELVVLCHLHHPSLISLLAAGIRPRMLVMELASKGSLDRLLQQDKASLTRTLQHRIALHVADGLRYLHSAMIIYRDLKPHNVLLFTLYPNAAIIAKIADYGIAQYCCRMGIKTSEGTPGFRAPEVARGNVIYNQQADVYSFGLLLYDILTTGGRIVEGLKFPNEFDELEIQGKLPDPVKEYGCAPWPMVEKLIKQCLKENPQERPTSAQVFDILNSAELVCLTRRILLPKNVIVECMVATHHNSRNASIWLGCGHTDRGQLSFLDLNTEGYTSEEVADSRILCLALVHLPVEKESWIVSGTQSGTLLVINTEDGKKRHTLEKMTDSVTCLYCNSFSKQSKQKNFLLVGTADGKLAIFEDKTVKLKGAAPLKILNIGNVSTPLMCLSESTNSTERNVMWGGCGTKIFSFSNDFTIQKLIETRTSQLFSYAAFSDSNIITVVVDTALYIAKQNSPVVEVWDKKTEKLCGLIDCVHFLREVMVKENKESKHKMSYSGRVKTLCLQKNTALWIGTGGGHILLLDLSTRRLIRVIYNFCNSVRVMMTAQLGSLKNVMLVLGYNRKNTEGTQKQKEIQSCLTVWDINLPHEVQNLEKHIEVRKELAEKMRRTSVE
Chain of Serine/threonine-protein kinase 32B (Homo sapiens) (Q9NY57 whole entry): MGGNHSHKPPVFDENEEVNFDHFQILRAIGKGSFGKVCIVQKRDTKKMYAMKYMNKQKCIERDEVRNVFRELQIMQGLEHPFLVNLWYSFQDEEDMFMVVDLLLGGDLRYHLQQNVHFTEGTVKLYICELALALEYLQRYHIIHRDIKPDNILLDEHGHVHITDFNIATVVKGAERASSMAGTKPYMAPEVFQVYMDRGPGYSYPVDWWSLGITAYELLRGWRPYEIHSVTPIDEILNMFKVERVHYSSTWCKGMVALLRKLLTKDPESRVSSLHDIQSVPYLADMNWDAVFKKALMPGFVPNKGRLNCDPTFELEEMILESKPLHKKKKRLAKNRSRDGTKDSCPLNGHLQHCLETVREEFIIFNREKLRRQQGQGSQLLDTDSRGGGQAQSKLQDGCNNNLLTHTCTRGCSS
Chain of Receptor tyrosine-protein kinase erbB-2 (Homo sapiens) (P04626 whole entry): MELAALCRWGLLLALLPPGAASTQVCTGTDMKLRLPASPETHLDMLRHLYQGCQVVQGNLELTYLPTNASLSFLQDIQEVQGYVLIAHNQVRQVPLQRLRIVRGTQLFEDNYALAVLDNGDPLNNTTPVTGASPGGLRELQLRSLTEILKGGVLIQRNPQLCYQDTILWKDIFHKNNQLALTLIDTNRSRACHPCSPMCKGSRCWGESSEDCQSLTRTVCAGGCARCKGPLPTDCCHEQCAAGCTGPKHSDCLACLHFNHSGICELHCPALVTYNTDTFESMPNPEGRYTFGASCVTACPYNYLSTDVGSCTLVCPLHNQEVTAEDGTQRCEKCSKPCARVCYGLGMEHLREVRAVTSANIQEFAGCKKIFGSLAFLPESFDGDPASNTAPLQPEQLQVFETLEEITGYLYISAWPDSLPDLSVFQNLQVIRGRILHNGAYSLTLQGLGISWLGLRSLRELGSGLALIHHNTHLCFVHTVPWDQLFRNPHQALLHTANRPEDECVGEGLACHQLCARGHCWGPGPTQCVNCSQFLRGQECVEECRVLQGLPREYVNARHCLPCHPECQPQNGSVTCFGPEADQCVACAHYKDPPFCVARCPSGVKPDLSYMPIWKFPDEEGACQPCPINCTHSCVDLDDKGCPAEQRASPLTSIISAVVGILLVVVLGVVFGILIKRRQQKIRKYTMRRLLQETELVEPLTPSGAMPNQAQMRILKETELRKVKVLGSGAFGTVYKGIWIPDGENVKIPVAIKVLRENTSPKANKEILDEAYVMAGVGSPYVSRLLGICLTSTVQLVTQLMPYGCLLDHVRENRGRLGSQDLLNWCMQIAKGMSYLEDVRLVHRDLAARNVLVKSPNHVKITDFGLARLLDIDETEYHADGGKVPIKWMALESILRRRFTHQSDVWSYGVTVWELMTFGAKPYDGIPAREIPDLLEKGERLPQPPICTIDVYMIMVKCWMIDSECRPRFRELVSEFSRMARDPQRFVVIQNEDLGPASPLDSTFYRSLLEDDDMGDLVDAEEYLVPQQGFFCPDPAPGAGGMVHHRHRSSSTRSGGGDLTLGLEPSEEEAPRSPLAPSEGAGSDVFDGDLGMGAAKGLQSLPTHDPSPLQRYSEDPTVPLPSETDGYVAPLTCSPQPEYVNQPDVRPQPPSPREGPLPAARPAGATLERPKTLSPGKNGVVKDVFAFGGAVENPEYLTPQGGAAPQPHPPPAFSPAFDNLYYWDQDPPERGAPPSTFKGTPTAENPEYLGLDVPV
Chain of Dual specificity tyrosine-phosphorylation-regulated kinase 3 (Homo sapiens) (O43781 whole entry): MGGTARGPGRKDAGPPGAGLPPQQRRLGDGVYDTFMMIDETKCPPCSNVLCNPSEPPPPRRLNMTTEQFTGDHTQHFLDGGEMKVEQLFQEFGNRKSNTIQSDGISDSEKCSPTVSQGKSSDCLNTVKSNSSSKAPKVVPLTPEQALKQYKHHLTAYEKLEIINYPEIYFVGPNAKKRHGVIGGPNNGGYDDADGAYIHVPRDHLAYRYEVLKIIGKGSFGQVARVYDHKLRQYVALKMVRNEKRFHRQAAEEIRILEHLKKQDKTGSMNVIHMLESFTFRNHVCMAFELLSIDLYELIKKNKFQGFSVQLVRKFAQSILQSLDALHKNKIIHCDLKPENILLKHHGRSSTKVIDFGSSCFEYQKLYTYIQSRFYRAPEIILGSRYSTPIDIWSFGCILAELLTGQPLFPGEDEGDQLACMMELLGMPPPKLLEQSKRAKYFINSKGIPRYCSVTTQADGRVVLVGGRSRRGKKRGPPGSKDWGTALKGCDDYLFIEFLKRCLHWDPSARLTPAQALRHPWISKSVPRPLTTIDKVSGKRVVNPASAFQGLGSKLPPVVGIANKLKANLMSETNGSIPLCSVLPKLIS
Chain of Serine/threonine-protein kinase Nek6 (Homo sapiens) (Q9HC98 whole entry): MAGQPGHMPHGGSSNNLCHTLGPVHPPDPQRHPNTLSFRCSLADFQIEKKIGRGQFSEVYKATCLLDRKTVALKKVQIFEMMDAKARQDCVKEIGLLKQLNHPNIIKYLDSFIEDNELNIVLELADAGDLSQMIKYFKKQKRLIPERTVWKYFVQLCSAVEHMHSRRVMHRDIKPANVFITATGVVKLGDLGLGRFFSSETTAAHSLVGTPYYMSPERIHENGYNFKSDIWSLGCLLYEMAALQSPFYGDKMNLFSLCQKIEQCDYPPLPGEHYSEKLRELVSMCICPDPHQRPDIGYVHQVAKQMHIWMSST

In the case of `O=C(Nc1cccnc1)c1cc(-c2ccnc(F)c2)ccc1OCc1ccccc1`, the Activity in experiment [1] stood at 79%; in experiment [2], 68%; in experiment [3], 59%; in [4] it was 63%; in experiment [5], 101%; in [6] it was 102%. Also, the Activity in [7] worked out at 38%; in experiment [8], 50%; in [9], 43%; in experiment [10], 101%; in experiment [11] it was 113%; in [12], 106%. Further, the Activity in experiment [13] was 65%; in experiment [14], 66%; in [15], 63%; in experiment [16], 57%; in experiment [17], 81%; in experiment [18], 103%. The values for the Activity in experiment [19], in [20] and in [23] were 119%, 108% and 101%, respectively. For the same molecule, the inhibition result in experiment [21] and in experiment [22] was “Active” in each case.

The values are drawn from ChEMBL document CHEMBL2203081 (Bioorg Med Chem Lett, 2012).
